Measured values: ChEMBL document CHEMBL4354863, “Discovery of Novel Allosteric Inhibitors of Deoxyhypusine Synthase” (J Med Chem, 2020)

Key:
Deoxyhypusine synthase [1] = biological target: T1, Deoxyhypusine synthase (Homo sapiens, UniProt P49366); assay: (§1) Inhibition of human N-terminal His6-tagged TEV protease site linked DHPS expressed in Escherichia coli BL21 (DE3) assessed as reduction in radiolabelled amino-butylidene incorporation in eIF5A using [3H]Spermidine trichloride as substrate after 90 to 120 mins in presence of eIF5A and 14 uM NAD+ by Topcount scintillation counting method
T1 sequence (P49366 whole entry): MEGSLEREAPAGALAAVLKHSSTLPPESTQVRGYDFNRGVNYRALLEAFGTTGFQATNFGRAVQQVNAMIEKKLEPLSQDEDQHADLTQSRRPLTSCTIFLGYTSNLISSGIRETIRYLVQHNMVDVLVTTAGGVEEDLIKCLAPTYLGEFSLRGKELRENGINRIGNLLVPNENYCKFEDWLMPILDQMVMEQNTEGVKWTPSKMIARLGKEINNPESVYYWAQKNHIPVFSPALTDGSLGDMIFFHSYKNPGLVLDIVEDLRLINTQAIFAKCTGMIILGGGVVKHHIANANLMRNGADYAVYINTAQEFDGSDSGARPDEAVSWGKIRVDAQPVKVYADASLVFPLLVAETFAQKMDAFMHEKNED
Outline: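 Reaction run 120 min at room temperature, quenched with GC-7, and bound to streptavidin plates for 90–120 min. Plates washed and scintillation-counted. IC50 with 95% CI from nonlinear regression of percent inhibition.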

Deoxyhypusine synthase [2] = biological target: T1, Deoxyhypusine synthase; assay: as §1, with “Competitive inhibition” for “Inhibition”, “using 2 uM of” for “using”, “250” for “14”
Outline: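 Human DHPS (His-tagged, tag removed with TEV, purified by Ni-affinity and size exclusion), 24 nM, with 1 µM eIF5A, 2 µM [³H]-spermidine (38.5 Ci/mmol) and 250 µM NAD⁺ (×18 Km). Reaction run 120 min at room temperature, stopped with GC-7, and captured on streptavidin plates for 90–120 min. Plates washed with PBS and counted by scintillation. IC50 from nonlinear regression of percent inhibition.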

Deoxyhypusine synthase [3] = biological target: T1, Deoxyhypusine synthase; assay: as §1, with “Competitive inhibition” for “Inhibition”, “using 100 uM of” for “using”
Outline: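 Human DHPS expressed in E. coli, Ni-affinity purified, His-tag removed by TEV protease, then size-exclusion purified; 24 nM enzyme. Run with 1 µM eIF5A, 14 µM NAD+, 100 µM [3H]-spermidine (high-spermidine condition), 1 mM DTT, 50 mM Tris-HCl pH 8.0, 120 min at room temperature. Stopped with GC-7, captured on streptavidin plates, PBS-washed, scintillation counted. IC50 from nonlinear regression, 95% CI.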

With `O=C(Nc1cccc2[nH]ccc12)c1cc2cccc(Br)c2s1` the IC50 (Deoxyhypusine synthase [1]) was greater than 100 µM.

Work on `CC(C)(C)c1ccc(C(=O)Nc2cccc3cn[nH]c23)cc1` yielded an IC50 (Deoxyhypusine synthase [1]) greater than 100 µM.

`O=C(Nc1cccc2[nH]ccc12)c1cc2ccccc2o1` was tested, and the IC50 (Deoxyhypusine synthase [1]) was greater than 100 µM.

Compound `CC(C)(C)c1ccc(C(=O)Nc2cccc3c2CC(=O)N3)cc1` has an IC50 (Deoxyhypusine synthase [1]) of 42 µM.

`CC(C)(C)c1ccc(C(=O)Nc2cccc3[nH]ncc23)cc1` gave an IC50 (Deoxyhypusine synthase [1]) of 22 µM.

Work on `CC(C)(C)c1ccc(C(=O)Nc2cccc3[nH]ccc23)cc1` yielded an IC50 (Deoxyhypusine synthase [2]) of 38 µM and an IC50 (Deoxyhypusine synthase [1]) of 0.84 µM.

Work on `O=C(Nc1cccc2[nH]ccc12)c1cc2cc(Br)ccc2s1` yielded an IC50 (Deoxyhypusine synthase [1]) greater than 100 µM.

With `CC(C)(C)c1ccc(C(=O)Nc2cccc3c2CCN3)cc1` the IC50 (Deoxyhypusine synthase [1]) was greater than 100 µM.

`O=C(Nc1cccc2[nH]ccc12)c1cc2ccc(Br)cc2s1` showed an IC50 (Deoxyhypusine synthase [2]) of 56 µM, an IC50 (Deoxyhypusine synthase [1]) of 0.062 µM and an IC50 (Deoxyhypusine synthase [3]) of 6.9 µM.

With `NC(=O)c1ccc2cc(C(=O)Nc3cccc4[nH]ccc34)sc2c1` the IC50 (Deoxyhypusine synthase [1]) was 11 µM.

`CC(C)(C)c1ccc2cc(C(=O)Nc3cccc4[nH]ccc34)sc2c1` gave an IC50 (Deoxyhypusine synthase [1]) of 5.4 µM.

`N#Cc1ccc2cc(C(=O)Nc3cccc4[nH]ccc34)sc2c1` gave an IC50 (Deoxyhypusine synthase [1]) of 0.43 µM.

Compound `O=C(Nc1cccc2[nH]ccc12)c1ccccc1` has an IC50 (Deoxyhypusine synthase [1]) greater than 100 µM.

`CC(C)(C)c1ccc(S(=O)(=O)Nc2cccc3[nH]ccc23)cc1` was tested, and the IC50 (Deoxyhypusine synthase [1]) was greater than 100 µM.

Work on `O=C(Nc1cccc2[nH]ccc12)c1cc2ccc(Cl)cc2s1` yielded an IC50 (Deoxyhypusine synthase [1]) of 0.12 µM.

`O=C(Nc1cccc2[nH]ccc12)c1ccc2ccccc2c1` gave an IC50 (Deoxyhypusine synthase [1]) greater than 100 µM.

For `O=C(Nc1cccc2[nH]ccc12)c1cc2ccc(I)cc2s1`, the IC50 (Deoxyhypusine synthase [1]) was 0.092 µM.

For `O=C(Nc1cccc2[nH]ccc12)c1cc2ccccc2s1`, the IC50 (Deoxyhypusine synthase [1]) was 2.3 µM.

`CC(C)(C)c1ccc(NC(=O)Nc2cccc3[nH]ccc23)cc1` gave an IC50 (Deoxyhypusine synthase [1]) greater than 100 µM.

Compound `CC(C)(C)c1ccc(NC(=O)c2cccc3[nH]ccc23)cc1` has an IC50 (Deoxyhypusine synthase [1]) of 99 µM.

With `N=C(N)NCCCCCCCN` the IC50 (Deoxyhypusine synthase [2]) was 0.5 µM and the IC50 (Deoxyhypusine synthase [1]) was 0.14 µM.
